High-throughput results deposited in PubChem BioAssay by Broad Institute.
Rows were chosen to be rich in hits. Some 3.2% of all compounds tested hit in one or more screens of this group.
Cneo AK release = Cryptococcus neoformans lysis via adenylate kinase release; C. neoformans lysis, adenylate kinase release luminescence, 4 h; normalised: neutral wells 0, clomiphene wells 100; lysis activity, % at 15 µM; 0.2% of 360,000 active;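 active = mean lysis activity across replicates of at least 80%, whatever share of replicates individually reach that level; inactive = mean lysis activity below 80%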
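Material – log-phase Cryptococcus neoformans yeast cells · Input – 5 × 10^6 yeast cells/mL · Medium – fresh YPD growth medium · Doses – single compound concentration per well · Timing – static 4 h at 37 °C with compound, 1 h detection · Detection – adenylate kinase release luminescence · Read-out – signal increase indicating cell lysis · Control set – Clomiphene as positive lysis control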
S100A4 MyoIIA = blocks human S100A4 binding to myosin IIA peptide | P26447 | inhibition, % at 10.7 µM | 0.14% of 360,000 active | S100A4/TAMRA-MyoIIA peptide fluorescence polarization | AID 652163;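 active = mean inhibition of at least 70% across replicates, with every replicate also reaching that level; inconclusive = mean inhibition reaches 70% but some replicates fall short; inactive = mean inhibition below 70%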
Target sequence (P26447 whole entry, looked up): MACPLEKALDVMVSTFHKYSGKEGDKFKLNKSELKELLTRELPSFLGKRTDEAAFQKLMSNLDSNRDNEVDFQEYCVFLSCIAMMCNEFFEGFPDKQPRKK
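Material: S100A4 monomer protein / Buffer or medium: 50 mM HEPES pH 7.2, 10 mM CaCl2, 100 mM KCl / Times: 5 min incubation before reading / Benchmarks: neutral control DMSO, positive control TFP / Reagent: labelled myosin peptide probe, 5 nM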
MLL AF4-AF9 inh = MLL-AF4/AF9 protein interaction inhibition; P42568; AlphaScreen, biotin-AF4 peptide binding to FLAG-AF9; inhibition, % at 10 µM; 0.47% of 350,000 active; AID 651704;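 active = every replicate reaching a set inhibition limit, whatever the replicate mean, cut at about 25% in these data; inconclusive = mean inhibition reaches that limit but some replicates miss it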
Target sequence (P42568 whole entry, looked up): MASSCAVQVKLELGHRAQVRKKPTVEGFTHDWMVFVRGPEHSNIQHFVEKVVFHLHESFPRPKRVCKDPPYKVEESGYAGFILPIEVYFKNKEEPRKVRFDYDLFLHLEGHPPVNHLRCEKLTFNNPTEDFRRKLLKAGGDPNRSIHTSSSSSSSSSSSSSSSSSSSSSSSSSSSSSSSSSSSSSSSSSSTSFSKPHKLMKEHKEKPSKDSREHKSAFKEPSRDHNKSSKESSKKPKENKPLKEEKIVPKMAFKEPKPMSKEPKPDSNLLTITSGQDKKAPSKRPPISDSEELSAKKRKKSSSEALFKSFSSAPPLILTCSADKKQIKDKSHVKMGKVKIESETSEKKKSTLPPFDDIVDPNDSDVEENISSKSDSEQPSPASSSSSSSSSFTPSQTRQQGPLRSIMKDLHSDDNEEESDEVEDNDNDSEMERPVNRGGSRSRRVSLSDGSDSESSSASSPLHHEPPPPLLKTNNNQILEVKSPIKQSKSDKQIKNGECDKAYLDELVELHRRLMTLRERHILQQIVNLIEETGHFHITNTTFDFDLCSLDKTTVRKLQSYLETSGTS
DENV2 CPE = inhibitors of DENV2 cytopathic effect; DENV2-infected cells, cytopathic effect rescue, plate reader; CPE inhibition, % at 9.99 µM; 1.7% of 350,000 active; AID 651640; in the data active = CPE inhibition above about 20%, passing the limit was not always enough; inconclusive = no clear call, values can overlap the other calls; tested in BHK-21 cells
rRNA inh HTS = inhibitors of bacterial rRNA selective over humanized ribosomes; GFP signal change (wild-type ribosome), % (no concentration beside the values); E. coli WT GFP vs humanized-ribosome RFP mutants, fluorescence, 24 h; stronger effect = lower value; DMSO median 0, no signal -100; 1.6% of 350,000 active;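 active = significant combined selectivity score with lowered wild-type GFP, culture density cut under 30%, mutant RFP and density less affected; inactive = any of these conditions unmet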
PfHsp90 set2 = growth inhibition of yeast expressing Plasmodium Hsp90 | inhibition, % at 9.4 µM | 0.32% of 310,000 active | S. cerevisiae expressing PfHsp90, BacTiter-Glo ATP, 48 h; yeast lacking PDR1 and PDR3 efflux regulators;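 active = every replicate shows inhibition above about 80%, whatever the replicate mean, limit read from the data; inconclusive = mean inhibition reaches the set limit but some replicate falls short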
Numbers stand for hits; n = inactive; u = inconclusive; x = no result shown.

SMILES	Cneo AK release	S100A4 MyoIIA	MLL AF4-AF9 inh	DENV2 CPE	rRNA inh HTS	PfHsp90 set2
C[C@H](CO)N1C[C@H](C)[C@@H](CN(C)CC2CC2)Oc2c(NC(=O)CCC(F)(F)F)cccc2C1=O	x	x	x	x	n	x
Cc1cc(N2CCN(C(c3ccnc4ccccc34)c3nnnn3-c3c(C)cccc3C)CC2)c2ccccc2n1 (configuration not stated)	x	n	n	n	-26	x
CCOC(=O)N1CCC(N(CCOC)C(=S)Nc2cccc(SC)c2)CC1	n	n	n	n	-23.1	x
CCOc1ccc(NC(=S)NCc2ccco2)cc1	x	n	n	n	-18.7	n
Cc1cc(-c2cc(-c3ccc(Cl)cc3)nc(N)c2C#N)co1	n	x	x	x	x	121.9
COc1ccccc1S(=O)(=O)N1[C@@H]2CNC[C@H]1C2c1ccc(/C=C/c2ccccc2)cc1 (some centres not stated)	x	n	n	n	n	x
C[C@@H]1CCCCO[C@H](CN(C)S(=O)(=O)c2ccc(Cl)cc2)[C@@H](C)CN([C@@H](C)CO)C(=O)c2cc(NS(=O)(=O)c3ccc(F)cc3)ccc2O1	n	120.2	u	n	n	x
CCc1ccc([C@@H]2CC=C(C(=O)O)[C@H](c3ccc(C(C)(C)C)cc3)N2S(=O)(=O)c2ccc(C)cc2)cc1	n	n	n	48	n	n
COCC(=O)N1CC[C@H]2[C@H](CO)Nc3ccc(C#Cc4ccccc4)cc3[C@H]21	n	n	n	u	n	x
Cc1ccc(NC(=O)c2ccc(Cl)c(NC(=O)c3cccs3)c2)cc1	n	n	n	n	-37.4	n
CC1=C(C(=O)OCc2ccccc2)C(c2ccccc2OC(F)F)NC(=O)N1 (configuration not stated)	n	x	x	x	x	n
O=C(C=P(c1ccccc1)(c1ccccc1)c1ccccc1)c1ccccc1-c1ccccc1C(=O)C=P(c1ccccc1)(c1ccccc1)c1ccccc1	x	n	n	n	n	145
CN1CCN(C2Cc3ccccc3Sc3cc(C(F)(F)F)ccc32)CC1 (configuration not stated)	x	n	26.2	n	n	x
Cc1noc(C)c1S(=O)(=O)Nc1ccc2c(c1)CC(=O)N([C@H](C)CO)C[C@@H](C)[C@H](CN(C)C(=O)Nc1ccc(F)cc1)O2	n	n	n	n	n	x
CC(Nc1ccc(Cl)c(Cl)c1)C(=O)NN (configuration not stated)	n	n	n	n	-25.9	n
COc1ccc2c3c(n(C)c2c1)[C@@H](CO)N(C)CC31CN(S(=O)(=O)c2cccc(F)c2)C1	x	n	n	n	n	x
Cc1ccc(OCc2ccc(C(=O)O)o2)c([N+](=O)[O-])c1	n	n	n	n	-26.5	n
O=C(NC(=S)NCc1ccccc1)c1ccccc1F	n	n	x	x	n	n
NC(=O)C(=O)N/N=C/c1c[nH]c2ccc(Br)cc12	x	n	n	n	n	n
CO[C@@H]1CN(C)C(=O)c2cc(NS(C)(=O)=O)ccc2OC[C@H](C)N(C(=O)CN(C)C)C[C@@H]1C	n	n	n	76.0	n	x
Cc1cccc(NC(=O)c2c([N+](=O)[O-])c(C(C)(C)C)nn2C)c1	x	n	n	n	n	n
CC(C)CC#Cc1cnc2c(c1)C(=O)N([C@@H](C)CO)C[C@H](C)[C@@H](CN(C)C(=O)CN1CCOCC1)O2	n	n	n	n	n	x
CCn1c(C)cc(C(=O)COC(=O)CNC(=O)c2ccco2)c1C	n	n	n	61	n	x
COc1ccc(-c2cn(-c3ccccc3)nc2CO)cc1	n	n	n	n	n	n
COc1ccc(NC(=O)c2ccccc2NC(=O)CN2CCCCCC2)cc1	n	n	28	n	n	n
SMILES	Cneo AK release	S100A4 MyoIIA	MLL AF4-AF9 inh	DENV2 CPE	rRNA inh HTS	PfHsp90 set2
CCOc1ccc(CCNC(=O)C2CCN(c3nnc(-n4cccc4)s3)CC2)cc1	n	n	n	n	n	n
O=C(Nc1cc(F)ccc1F)N1CC(=O)N2[C@H](CO)[C@H](c3ccc(-c4cccnc4)cc3)[C@@H]2C1	x	n	n	29.5	n	x
C[C@H]1CN([C@@H](C)CO)S(=O)(=O)c2ccc(C#CC3(O)CCCC3)cc2O[C@@H]1CN(C)C(=O)c1ccncc1	n	n	n	n	n	x
COc1ccc(S(=O)(=O)N(CC(=O)NC2CCCC2)c2ccccc2OC)cc1	n	n	n	u	-29	n
C[C@H]1CN([C@@H](C)CO)C(=O)c2cccc(NC(=O)Nc3ccc4c(c3)OCO4)c2O[C@H]1CN(C)Cc1ccc(C(F)(F)F)cc1	n	n	n	n	n	x
O=C(c1ccc(F)cc1)N1CC(=O)N2[C@H](C1)[C@H](c1ccc(C3=CCCC3)cc1)[C@@H]2CO	x	n	n	53.2	n	x
O=C1CS/C(=N/N=C/c2ccncc2)N1	n	n	x	n	n	x
N#C[C@@H]1[C@H](c2ccccc2C2=CCCCC2)[C@@H](CO)N1C(=O)c1ccccn1	x	n	x	27	n	x
COc1cccc(S(=O)(=O)N[C@H]2CC[C@@H](CC(=O)NCc3ccc(F)cc3)O[C@H]2CO)c1	n	n	n	n	n	x
CNC(=S)Nc1cc(S(=O)(=O)Nc2cc(Cl)ccc2Cl)ccc1N1CCCC1	n	n	n	n	-26.6	n
CCCN1C[C@H](C)[C@H](OC)CN(C)C(=O)c2ccc(NC(=O)c3cnccn3)cc2OC[C@@H]1C	n	n	n	n	n	x
CCCNC(=O)C[C@H]1CC[C@@H]2[C@H](COc3ccc(NC(=O)Nc4cccc(C)c4)cc3C(=O)N2C)O1	n	n	n	n	n	x
COc1ccc(NC(=O)Nc2ccc3c(c2)[C@H]2C[C@H](CC(=O)NCCc4ccccc4)O[C@@H](CO)[C@H]2O3)cc1	n	n	n	n	n	x
Cc1nonc1C(=O)N/N=C/c1ccncc1	n	n	n	n	n	n
COCC(=O)Nc1ccc2c(c1)[C@H]1C[C@@H](CC(=O)NCc3ccccn3)O[C@@H](CO)[C@H]1O2	n	n	n	n	n	x
C[C@H](NC(=O)[C@H]1[C@H](CO)[C@H]2Cn3c(cccc3=O)[C@H]2N1C(=O)C1CC1)c1ccccc1	n	n	n	n	n	x
CC(=O)c1sc(N/N=C2\CC3CC2C(C)C3(C)C)nc1C (configuration not stated)	x	n	n	n	-31	n
CCCCCCCCN1C(=O)[C@H](CC(=O)NCCC(C)C)C[C@@]2(C(=O)OCC)CCCC=C12	x	n	n	20	n	x
COc1ccc(C(=O)NC(=S)N(C)C2CCCCC2)cc1Br	n	n	n	59	n	n
CC(=O)N(C)C[C@@H]1Oc2cc(C#Cc3ccccn3)ccc2S(=O)(=O)N([C@@H](C)CO)C[C@@H]1C	n	n	n	n	n	x
